Data as given in paper PMC11377146 (International Journal for Parasitology: Drugs and Drug …, 2024).
Where “and” joins values, the source holds several entries; their conditions need not be identical. Identical values can stand only once.

Assays:
[1] = Cytotoxicity; type: cell-based; details: human, Caco-2 cells
Outline: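 Caco-2 cells grown 24 h in EMEM + 10% FBS, 37 °C, 5% CO2. Test compound (10 ng/ml–100 μg/ml, in EMEM with 0.5% DMSO) applied for 24 h. MTT (5 mg/ml stock) added for 4 h, formazan dissolved in 4 mM HCl/0.1% Nonidet P-40 in isopropanol. A590 read, 620 nm reference. Viability relative to untreated wells; CC50 from curve fit.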

[2] = tested on: G. duodenalis trophozoite stage; assay: In vitro antigiardial assay; type: cell-based; details: Giardia duodenalis, 48 h, G. duodenalis trophozoites
Outline: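 Log-phase trophozoites grown in modified TYI-S-33 at 37 °C, harvested by chilling on ice, counted. DMSO stocks diluted two-fold serially; 2 × 10^5 trophozoites/well; metronidazole positive control. Incubated 48 h at 37 °C, anaerobic. BacTiter-Glo added, 20 min at 37 °C, luminescence read. Survival = medium-blank-corrected signal vs untreated; triplicates. SI = Caco-2 CC50 / IC50.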

[3] = tested on: 3D7 parasite line; details: ref Whittell et al., 2011; cited from earlier work

Compound	CC50 at 24 h [1]	IC50 [2]	IC50 [3] [nM]
Cc1ncc([N+](=O)[O-])n1CCO [Metronidazole, metronidazole]	> 100 µg/mL and > 100 µM	2.01 µg/mL and 11.7 µM	–
Cn1cc2c3ccccc3nc-2c2ccccc21 [isocryptolepine, Isocryptolepine]	–	–	665
